The test system of assay [1] is Candida parapsilosis. The assay can be described thus: Antifungal activity against Candida parapsilosis ATCC 22019 after 48 hrs by broth microdilution method. Format: functional. As to conditions: Lodderomyces parapsilosis, ATCC 22019, 48 h. Summed up:
(§1)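 CLSI broth microdilution with final drug concentrations […], incubated at 35°C and read spectrophotometrically at 490 nm at 24 and 48 h. MIC is the first concentration giving 50% turbidity reduction versus control, or 90% for amphotericin B. Run in quintuplicate.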
In general terms: Dilution methods test growth across graded concentrations, often in twofold steps.

Assay [2] concerns Nakaseomyces glabratus. Nature of the assay: Antifungal activity against Candida glabrata isolate 4198 after 48 hrs by broth microdilution method. The assay is classed as functional. Summed up: as §1
Assay [3] concerns Nakaseomyces glabratus. Nature of the assay: Antifungal activity against Candida glabrata isolate 4205 after 48 hrs by broth microdilution method. The assay is classed as functional. As to conditions: isolate 4205, 48 h. Summed up: as §1
Assay [4] deals with Nakaseomyces glabratus. Nature of the assay: Antifungal activity against Candida glabrata isolate 4293 after 48 hrs by broth microdilution method. The assay is classed as functional. Summed up: as §1
For assay [5], the system named is Nakaseomyces glabratus. The assay can be described thus: Antifungal activity against Candida glabrata isolate 4370 after 48 hrs by broth microdilution method. Format: functional. Summed up:
as §1

The test system of assay [6] is Candida parapsilosis. The assay can be described thus: Antifungal activity against Candida parapsilosis ATCC 22019 after 24 hrs by broth microdilution method. The assay is classed as functional. As to conditions: Lodderomyces parapsilosis, ATCC 22019, 24 h. Summed up:
(§2)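 CLSI broth microdilution, final drug concentrations 0.0078–8 µg/ml. Incubated at 35°C and read at 24 and 48 h by OD490. MIC is the first concentration giving 50% (azole, echinocandin) or 90% (polyene) less turbidity than the drug-free control. Quintuplicate.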

Assay [7] deals with Nakaseomyces glabratus. The assay can be described thus: Antifungal activity against Candida glabrata isolate 4198 after 24 hrs by broth microdilution method. The assay is classed as functional. Summed up: as §1
In assay [8] the test system is Nakaseomyces glabratus. Nature of the assay: Antifungal activity against Candida glabrata isolate 4205 after 24 hrs by broth microdilution method. Format: functional. As to conditions: isolate 4205, 24 h. Summed up:
as §1

Assay [9] relates to Nakaseomyces glabratus. Nature of the assay: Antifungal activity against Candida glabrata isolate 4293 after 24 hrs by broth microdilution method. Format: functional. A digest of the protocol:
as §2

The test system of assay [10] is Nakaseomyces glabratus. Nature of the assay: Antifungal activity against Candida glabrata isolate 4370 after 24 hrs by broth microdilution method. The assay is classed as functional. A digest of the protocol: as §1
Assay [11] concerns Nakaseomyces glabratus. Nature of the assay: Antifungal activity against 2.44 x 10^8 CFU Candida glabrata isolate 4293 infected in CD1 mouse assessed as reduction in fungal burden per kidney pair at 1 mg/kg/day, ip administered from day 1 to day 2 post viral challenge measured on day 3 postinfection. The assay is classed as functional, organism-based. Summed up:
(§3)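 Male CD1 mice (25 g) made neutropenic with cyclophosphamide 200 mg/kg/day ip on days −4, +1 and +4 postinfection. Infected iv with C. glabrata 4293 in 0.2 ml. Treatment began 24 h postchallenge, with 1 mg/kg/day ip in 0.2 ml. Sacrifice on day 3 or day 7. Kidney pairs homogenized; diluted and undiluted aliquots plated on Sabouraud dextrose agar for CFU. Medians reported; 7–8 mice per group.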

For assay [12], the system named is Nakaseomyces glabratus. Nature of the assay: Antifungal activity against 1.04 x 10^8 CFU Candida glabrata isolate 4293 infected in CD1 mouse assessed as reduction in fungal burden per kidney pair at 1 mg/kg/day, ip administered from day 1 to day 2 post viral challenge measured on day 3 postinfection. The assay is classed as functional, organism-based. Summed up: as §3

Assay [13] deals with Nakaseomyces glabratus. Nature of the assay: Antifungal activity against 2.44 x 10^8 CFU Candida glabrata isolate 4293 infected in CD1 mouse assessed as reduction in […] per kidney pair at 1 mg/kg/day, ip administered from day 1 to day 2 followed by PEG-200 infusion from day 3 to day 6 […] measured on day 7 postinfection relative to control. Format: functional, organism-based. Summed up: as §3

Assay [14] has as its system Nakaseomyces glabratus. Nature of the assay: Antifungal activity against 1.04 x 10^8 CFU Candida glabrata isolate 4293 infected in CD1 mouse assessed as reduction in viral count per kidney pair at 1 mg/kg/day, ip administered from day 1 to day 2 followed by PEG-200 infusion from day 3 to day 6 post viral challenge measured on day 7 postinfection relative to control. Format: functional, organism-based. Summed up:
as §3

The test system of assay [15] is Nakaseomyces glabratus. Nature of the assay: Antifungal activity against 2.44 x 10^8 CFU Candida glabrata isolate 4293 infected in CD1 mouse assessed as inhibition of regrowth in fungal burden in kidney at 1 mg/kg/day, ip administered from day 1 to day 2 post viral challenge measured on day 3 postinfection. Format: functional, organism-based. A digest of the protocol:
as §3

For assay [16], the system named is Nakaseomyces glabratus. The assay can be described thus: Antifungal activity against 1.04 x 10^8 CFU Candida glabrata isolate 4293 infected in CD1 mouse assessed as inhibition of regrowth in fungal burden in kidney at 1 mg/kg/day, ip administered from day 1 to day 2 post viral challenge measured on day 3 postinfection. Format: functional, organism-based. A digest of the protocol: as §3

Assay [17] relates to Nakaseomyces glabratus. The assay can be described thus: Antifungal activity against 2.44 x 10^8 CFU Candida glabrata isolate 4293 infected in CD1 mouse assessed as inhibition of regrowth in fungal burden in kidney at 1 mg/kg/day, ip administered from day 1 to day 2 post viral challenge measured on day 7 postinfection. Format: functional, organism-based. A digest of the protocol: as §3

Assay [18] relates to Nakaseomyces glabratus. Nature of the assay: Antifungal activity against 1.04 x 10^8 CFU Candida glabrata isolate 4293 infected in CD1 mouse assessed as inhibition of regrowth in fungal burden in kidney at 1 mg/kg/day, ip administered from day 1 to day 2 post viral challenge measured on day 7 postinfection. The assay is classed as functional, organism-based. Summed up: as §3

Values after ≈ are worked out from the molar mass of the structure shown. Active and inactive are the calls of the source.

A word on the MIC: it is the smallest concentration in the dilution series that meets the test's criterion for growth inhibition. Low readings indicate inhibition by little substance, high ones a need for much substance. For the compound `OC(Cn1cncn1)(Cn1cncn1)c1ccc(F)cc1F` [FLUCONAZOLE], the MIC in the assay with Candida parapsilosis [1] is 4 µg/mL (≈ 13.1 µM); against Nakaseomyces glabratus [2] it was over 64 µg/mL; with Nakaseomyces glabratus [3], 1 µg/mL (≈ 3.27 µM); with Nakaseomyces glabratus [4] it was 32 µg/mL (≈ 104 µM); against Nakaseomyces glabratus [5], 16 µg/mL (≈ 52.2 µM).

Turning to `CC[C@H](C)C[C@H](C)CCCCCCCCC(=O)N[C@H]1C[C@@H](O)[C@@H](NCCN)NC(=O)[C@@H]2[C@@H](O)CCN2C(=O)[C@H]([C@H](O)CCN)NC(=O)[C@H]([C@H](O)[C@@H](O)c2ccc(O)cc2)NC(=O)[C@@H]2C[C@@H](O)CN2C(=O)[C@H]([C@@H](C)O)NC1=O` [CASPOFUNGIN], the MIC in the assay on Candida parapsilosis [6] was 0.25 µg/mL (≈ 0.229 µM); with Nakaseomyces glabratus [7] it was 0.25 µg/mL (≈ 0.229 µM); against Nakaseomyces glabratus [8] it was 0.25 µg/mL (≈ 0.229 µM); in the assay with Nakaseomyces glabratus [9], at most 0.03 µg/mL; in the assay on Nakaseomyces glabratus [10] it was 0.125 µg/mL (≈ 0.114 µM). Moreover, the result with Nakaseomyces glabratus [11] and in the assay with Nakaseomyces glabratus [12] was inactive. For the same compound, the outcome in the assay on Nakaseomyces glabratus [13], in the assay with Nakaseomyces glabratus [14], in the assay with Nakaseomyces glabratus [15], in the assay with Nakaseomyces glabratus [16], in the assay with Nakaseomyces glabratus [17] and in the assay with Nakaseomyces glabratus [18] was Active.

The values are drawn from ChEMBL document CHEMBL1151473, “Posaconazole activity against Candida glabrata after exposure to caspofungin or amphotericin B” (2008).
